In ChEMBL document CHEMBL1153869, “Preparation and antimicrobial behaviour of quaternary ammonium thiol derivatives able to be grafted on metal surfaces” (2009):

Key:
Pseudomonas aeruginosa [1] = assay: Antibacterial activity against Pseudomonas aeruginosa ATCC 9027 after 5 days; format: functional; conditions: ATCC 9027, 120 h
In short: (§1)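 From bacterial MIC plates after 5 days of incubation, the three sub-dose wells showing no growth were streaked onto trypticase soy agar. MLC was the lowest concentration leaving no viable bacteria after subculture on antibiotic-free medium. Three independent experiments were run.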

Staphylococcus aureus [2] = assay: Antibacterial activity against Staphylococcus aureus ATCC 6538 after 5 days; format: functional; conditions: ATCC 6538, 120 h; in short: as §1
Candida albicans [3] = assay: Antifungal activity against Candida albicans ATCC 10231 after 7 days; format: functional; conditions: ATCC 10231, 168 h
In short: (§2)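 From fungal MIC plates after 7 days of incubation, the three sub-dose wells showing no growth were streaked onto Sabouraud dextrose agar. MLC was the lowest concentration leaving no viable fungi after subculture on drug-free medium. Three independent experiments were run.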

Staphylococcus aureus [4] = assay: Antibacterial activity against Staphylococcus aureus ATCC 6538 after 24 hrs by serial dilution method; format: functional; conditions: ATCC 6538, 24 h
In short: (§3)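 Bacteria were grown overnight on a TSA slant, transferred into M9GY (pH 7.0) and incubated overnight at 30 °C. Third-generation, exponential-phase cells were adjusted to OD660 0.05 (about 5.10⁶–5.10⁷ cfu/mL). Initial solutions in methanol/water 1:1 were serially diluted automatically in microtitre plates. MIC was the lowest concentration with no turbidity after 24 h at 30 °C. Three independent experiments were run.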

Aspergillus niger [5] = assay: Antifungal activity against Aspergillus niger ATCC 6275 after 72 hrs by serial dilution method; conditions: ATCC 6275, 72 h
Aspergillus niger [6] = assay: Antifungal activity against Aspergillus niger ATCC 6275 after 7 days; format: functional; conditions: ATCC 6275, 168 h; in short: as §2
Pseudomonas aeruginosa [7] = assay: Antibacterial activity against Pseudomonas aeruginosa ATCC 9027 after 24 hrs by serial dilution method; format: functional; conditions: ATCC 9027, 24 h; in short: as §3
Candida albicans [8] = assay: Antifungal activity against Candida albicans ATCC 10231 after 72 hrs by serial dilution method; conditions: ATCC 10231, 72 h

Row | Compound | MIC (Staphylococcus aureus [4]) [µM] | MIC (Aspergillus niger [5]) [µM] | MIC (Pseudomonas aeruginosa [7]) [µM] | MIC (Candida albicans [8]) [µM] | MLC (Pseudomonas aeruginosa [1]) [µM] | MLC (Staphylococcus aureus [2]) [µM] | MLC (Candida albicans [3]) [µM] | MLC (Aspergillus niger [6]) [µM]
1 | C[N+](C)(C)CCCCCCCCCCCS | 56.6 | 56.6 | 557 | 1120 | > 1120 | 56.6 | > 1900 | > 131
2 | CCCCCCCCCCCCCC[N+](C)(C)CCCNC(=O)CCCCCCCCCCS | 188 | 56.3 | 442 | > 742 | 599 | 188 | > 742 | > 74.2
3 | C[N+](C)(CCCNC(=O)CCCCCCCCCCS)Cc1ccccc1 | 592 | 773 | 980 | > 1060 | > 1060 | 946 | > 1060 | > 946
4 | C[N+](C)(C)CCCNC(=O)CCCCCCCCCCS | 105 | 105 | 595 | > 1070 | > 864 | > 395 | > 1070 | > 395
5 | C[N+](C)(CCCCCCCCCCCS)Cc1ccccc1 | 682 | 351 | 1060 | 472 | > 1530 | 682 | > 896 | 682
6 | CCCCCCCCCCCCCC[N+](C)(C)Cc1ccccc1 [MIRISTALKONIUM CHLORIDE] | 3.2 | 4.74 | 93 | 8.36 |  |  |  | 

Second part, led by results:

Row | MIC (Staphylococcus aureus [4]) [µM] | MIC (Aspergillus niger [5]) [µM] | MIC (Pseudomonas aeruginosa [7]) [µM] | MIC (Candida albicans [8]) [µM] | Compound | MLC (Pseudomonas aeruginosa [1]) [µM] | MLC (Staphylococcus aureus [2]) [µM] | MLC (Candida albicans [3]) [µM] | MLC (Aspergillus niger [6]) [µM]
7 | 17.5 | 44.1 | 171 | > 677 | CCCCCCCCCC[N+](C)(C)CCCNC(=O)CCCCCCCCCCS | 250 | 32.5 | > 677 | > 60.7
8 | 11.6 | 31.6 | 309 | 31.6 | CCCCCCCCCC[N+](C)(C)CCCCCCCCCCCS | 309 | 48 | > 61.3 | 48
9 | 34.7 | 67.2 | 326 | 39.5 | CCCCCCCCCCCC[N+](C)(C)CCCCCCCCCCCS | 326 | 73.3 | > 63.4 | > 92.2
10 | 1310 | 90 | 1120 | 1520 | CCCCCCCCCCCCCC[N+](C)(C)CCCCCCCCCCCS | > 1520 | > 1520 | > 1520 | > 124
11 | 18.7 | 47 | 184 | > 688 | CCCCCCCCCCCC[N+](C)(C)CCCNC(=O)CCCCCCCCCCS | 184 | 38.2 | > 688 | > 61.7
